{"source": "ChEMBL document CHEMBL1124149", "about": "(1988)", "system": "Vaccinia virus", "assay": "In vitro minimum inhibitory concentration to inhibit VV-induced cytopathogenicity in PRK cells by 50%", "format": "functional", "settings": "Orthopoxvirus vaccinia", "how_it_was_run": "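Antiviral read-out was virus-induced cytopathogenicity in primary rabbit kidney (PRK) cell cultures. The value is the compound concentration needed to reduce cytopathogenicity by 50%.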"}
{"compound": "Cc1cn2c(O)c3ncn(COCCO)c3nc2n1", "values": [{"measurement": "MIC", "result": "> 400", "unit": "µg/mL"}]}
{"compound": "Cc1cn2c([O-])c3c(nc2n1)[n+](COCCO)cn3C", "values": [{"measurement": "MIC", "result": "> 400", "unit": "µg/mL"}]}
{"compound": "Cn1c(N)nc2c(ncn2COCCO)c1=O", "values": [{"measurement": "MIC", "result": "> 400", "unit": "µg/mL"}]}
{"compound": "Cc1cn2c(=O)c3ncn(COCCO)c3nc2n1C", "values": [{"measurement": "MIC", "result": "> 400", "unit": "µg/mL"}]}
{"compound": "Cn1c[n+](COCCO)c2nc(N)nc([O-])c21.O=S(=O)(O)O", "values": [{"measurement": "MIC", "result": "> 400", "unit": "µg/mL"}]}
{"compound": "Nc1nc2c(ncn2COCCO)c(=O)[nH]1", "note": "[ACYCLOVIR]", "values": [{"measurement": "MIC", "result": 150, "unit": "µg/mL"}]}
{"compound": "CNc1nc(O)c2ncn(COCCO)c2n1", "values": [{"measurement": "MIC", "result": "> 400", "unit": "µg/mL"}]}
